Source: ChEMBL document CHEMBL4261631, “Synthetic thiosemicarbazones as a new class of Mycobacterium tuberculosis protein tyrosine phosphatase A inhibitors” (Bioorg Med Chem, 2018)

Assays:
[1] = target: T1, Low molecular weight protein-tyrosine phosphatase A (Mycobacterium tuberculosis) (UniProt P9WIA1); test: Inhibition of recombinant Mycobacterium tuberculosis PtpA at 25 uM using p-nitrophenyl phosphate as substrate preincubated for 10 mins followed by substrate addition and measured every minute for 10 mins by UV-VIS spectrophotometric analysis
T1 sequence (whole entry): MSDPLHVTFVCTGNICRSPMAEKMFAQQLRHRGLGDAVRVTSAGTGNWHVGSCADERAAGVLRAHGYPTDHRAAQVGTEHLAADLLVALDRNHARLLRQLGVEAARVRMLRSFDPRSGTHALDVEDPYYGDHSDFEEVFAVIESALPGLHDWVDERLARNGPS
Outline: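 Single-point screen at 25 µM final (from 1 mM DMSO stock, 2.5% DMSO final). 50 nM recombinant Mtb PtpA in 20 mM imidazole pH 7.0, premixed with compound 10 min at 37 °C. Reaction started with 10 mM pNPP. A410 read each min for 10 min at 37 °C. Residual activity from absorbance difference 7 min minus 2 min versus no-inhibitor wells. Triplicate.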

[2] = target: T2, Tyrosine-protein phosphatase non-receptor type 12 (Homo sapiens, UniProt Q05209); test: Inhibition of recombinant human PTP-PEST using p-nitrophenyl phosphate as substrate preincubated for 10 mins followed by substrate addition and measured every minute for 10 mins by UV-VIS spectrophotometric analysis
T2 sequence (Q05209 whole entry): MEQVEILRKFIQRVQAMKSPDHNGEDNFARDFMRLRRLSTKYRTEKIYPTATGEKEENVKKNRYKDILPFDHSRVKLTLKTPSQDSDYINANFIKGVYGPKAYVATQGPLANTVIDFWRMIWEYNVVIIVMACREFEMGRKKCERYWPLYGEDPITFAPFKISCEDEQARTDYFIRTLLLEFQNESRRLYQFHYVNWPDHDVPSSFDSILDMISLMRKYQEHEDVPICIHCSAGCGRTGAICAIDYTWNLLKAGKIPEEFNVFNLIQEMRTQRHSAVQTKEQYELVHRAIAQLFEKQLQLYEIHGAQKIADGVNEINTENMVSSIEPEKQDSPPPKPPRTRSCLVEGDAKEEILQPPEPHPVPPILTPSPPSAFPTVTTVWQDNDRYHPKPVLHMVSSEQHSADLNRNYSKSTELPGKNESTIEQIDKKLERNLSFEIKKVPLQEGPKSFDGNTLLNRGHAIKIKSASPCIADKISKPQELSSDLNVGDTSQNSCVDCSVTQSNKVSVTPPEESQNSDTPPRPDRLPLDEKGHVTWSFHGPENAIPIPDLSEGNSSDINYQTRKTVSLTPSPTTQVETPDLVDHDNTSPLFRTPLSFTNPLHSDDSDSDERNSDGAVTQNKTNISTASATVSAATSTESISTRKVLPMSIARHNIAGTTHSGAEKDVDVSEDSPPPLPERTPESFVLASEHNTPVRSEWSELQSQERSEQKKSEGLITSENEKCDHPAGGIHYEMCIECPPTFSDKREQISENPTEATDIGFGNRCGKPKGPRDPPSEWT
Outline: (§1)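 Recombinant PTP at PtpB 50 nM, LYP 169 nM, PTP-PEST 205 nM or PTP1B 38 nM, in 20 mM imidazole pH 7.0. Inhibitor (0.5–50 µM, DMSO ≤4% v/v) premixed with enzyme 10 min at 37 °C. Started with 10 mM pNPP. A410 each min for 10 min. Activity from 7 min minus 2 min. IC50 by linear regression. Triplicate.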

[3] = Selectivity index, ratio of IC50 for recombinant human PTP-PEST to IC50 for recombinant Mycobacterium tuberculosis PtpA
Outline: (§2)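 Selectivity index calculated as IC50 for PtpB, LYP, PTP-PEST or PTP1B divided by IC50 for PtpA. Both IC50 values come from pNPP hydrolysis at 37 °C with 10 min enzyme–inhibitor premix and A410 readout, using 0.5–50 µM inhibitor.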

[4] = Selectivity index, ratio of IC50 for recombinant human Ptp1B to IC50 for recombinant Mycobacterium tuberculosis PtpA; outline: as §2
[5] = target: Tyrosine-protein phosphatase YopH (Yersinia enterocolitica, UniProt P15273); test: Inhibition of recombinant Yersinia enterocolitica YopH using p-nitrophenyl phosphate as substrate preincubated for 10 mins followed by substrate addition and measured every minute for 10 mins by UV-VIS spectrophotometric analysis
Tyrosine-protein phosphatase YopH, sequence (P15273 whole entry): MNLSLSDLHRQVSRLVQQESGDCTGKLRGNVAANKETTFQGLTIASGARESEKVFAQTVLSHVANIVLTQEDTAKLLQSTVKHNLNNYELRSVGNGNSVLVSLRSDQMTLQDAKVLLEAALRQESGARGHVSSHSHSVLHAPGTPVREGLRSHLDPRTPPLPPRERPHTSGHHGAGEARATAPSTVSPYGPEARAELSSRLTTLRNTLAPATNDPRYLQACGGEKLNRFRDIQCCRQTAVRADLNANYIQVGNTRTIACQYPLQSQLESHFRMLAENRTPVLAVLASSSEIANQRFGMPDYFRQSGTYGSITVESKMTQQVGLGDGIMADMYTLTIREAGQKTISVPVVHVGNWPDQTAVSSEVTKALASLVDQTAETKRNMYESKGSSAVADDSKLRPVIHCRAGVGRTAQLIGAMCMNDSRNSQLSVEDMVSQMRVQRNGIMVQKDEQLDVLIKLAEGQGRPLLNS

[6] = test system: Mycobacterium tuberculosis; test: Selectivity index, ratio of IC50 for recombinant Mycobacterium tuberculosis PtpB to IC50 for recombinant Mycobacterium tuberculosis PtpA; outline: as §2
[7] = Selectivity index, ratio of IC50 for recombinant Yersinia enterocolitica YopH to IC50 for recombinant Mycobacterium tuberculosis PtpA
[8] = target: T3, Tyrosine-protein phosphatase non-receptor type 22 (Homo sapiens, UniProt Q9Y2R2); test: Inhibition of recombinant human LYP using p-nitrophenyl phosphate as substrate preincubated for 10 mins followed by substrate addition and measured every minute for 10 mins by UV-VIS spectrophotometric analysis; outline: as §1
T3 sequence (Q9Y2R2 whole entry): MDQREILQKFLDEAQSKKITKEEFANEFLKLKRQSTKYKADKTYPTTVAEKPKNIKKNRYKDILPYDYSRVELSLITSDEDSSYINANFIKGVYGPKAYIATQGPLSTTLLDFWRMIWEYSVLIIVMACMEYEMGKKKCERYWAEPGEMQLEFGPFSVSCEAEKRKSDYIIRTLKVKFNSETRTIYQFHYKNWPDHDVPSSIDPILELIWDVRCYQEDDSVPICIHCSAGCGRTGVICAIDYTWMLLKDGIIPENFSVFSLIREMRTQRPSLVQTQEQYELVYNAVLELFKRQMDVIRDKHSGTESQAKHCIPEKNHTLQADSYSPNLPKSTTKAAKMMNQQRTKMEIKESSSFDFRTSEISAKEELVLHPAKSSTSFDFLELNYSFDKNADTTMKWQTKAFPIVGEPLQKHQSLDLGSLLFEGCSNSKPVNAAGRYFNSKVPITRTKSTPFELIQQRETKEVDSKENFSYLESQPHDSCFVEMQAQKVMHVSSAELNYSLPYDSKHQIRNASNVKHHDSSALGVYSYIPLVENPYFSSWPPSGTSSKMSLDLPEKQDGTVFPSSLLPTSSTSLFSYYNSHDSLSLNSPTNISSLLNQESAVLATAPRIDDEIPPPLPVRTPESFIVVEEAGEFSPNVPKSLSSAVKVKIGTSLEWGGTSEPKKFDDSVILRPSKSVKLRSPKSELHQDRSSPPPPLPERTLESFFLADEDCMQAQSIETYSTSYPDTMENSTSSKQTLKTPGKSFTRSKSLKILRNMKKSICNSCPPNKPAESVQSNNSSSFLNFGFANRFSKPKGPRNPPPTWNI

[9] = Selectivity index, ratio of IC50 for recombinant human LYP to IC50 for recombinant Mycobacterium tuberculosis PtpA; outline: as §2

Row | Compound | inhibition [1] [%] | IC50 [2] [µM] | Ratio IC50 [3] | Ratio IC50 [4] | IC50 [5] [µM] | Ratio IC50 [6] | Ratio IC50 [7] | IC50 [8] [µM] | Ratio IC50 [9]
1 | S=C(N/N=C/c1ccc(-c2ccccc2)cc1)Nc1cccc2ccccc12 | 79.7 | > 50 | > 6.8 | > 6.8 | 6.5 | 2.4 | 0.9 | > 50 | > 6.8
2 | O=[N+]([O-])c1ccc(/C=N/NC(=S)Nc2cccc3ccccc23)cc1 | 77.7 | > 50 | > 5.3 | 1.8 | 7.1 | 1.9 | 0.7 | > 50 | > 5.3
3 | Cc1ccc(NC(=S)N/N=C/c2ccc(-c3cc(C(F)(F)F)ccc3Cl)o2)cc1 | 66 | > 50 | > 5.5 | 4.2 | 6.9 | 3.3 | 0.8 | > 50 | > 5.5
4 | FC(F)(F)c1ccc(Cl)c(-c2ccc(/C=N/NC(=S)Nc3cccc4ccccc34)o2)c1 | 86.7 | 15.7 | 5.4 | 3.2 | 2.6 | 2.1 | 0.9 | > 50 | > 10.3
